For 9 compounds, IC50 and EC50 results are on record in ChEMBL document CHEMBL1629423, “Second generation analogs of rigid 6,7-spiro scaffolds targeting the bacterial ribosome” (Bioorg Med Chem Lett, 2010).

A value given as a limit tells only on which side of the number the result lay.

The target of one experiment is Bacterial 70S ribosome. In words: Binding affinity to Escherichia coli ribosome assessed as inhibition of transcription-translational activity by luciferase assay. The class given is subcellular. In a few lines: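 Coupled in vitro transcription–translation run in E. coli extract. IC50 values are given in μM and averaged over three replicate experiments per compound (±15%).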

Another experiment has as its target Nucleic Acid. In words: Binding affinity to RNA by RNA fluorescence assay. The class given is nucleic-acid assay. An outline of the steps: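 Decoding-site model RNA oligonucleotide carrying 2-aminopurine at the flexible adenine A1492. Binding is read as the rise in 2AP fluorescence emission. EC50 is the mean of three replicate experiments per compound (±10%), in μM.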

The target of the next experiment is Ribosome. Briefly: Binding affinity to ribosome in reticulocyte lysate assessed as inhibition of transcription-translational activity by luciferase assay. Type of experiment: subcellular. In a few lines: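 Eukaryotic counter-screen by coupled transcription/translation (TNT quick) in reticulocyte lysate. IC50 is the mean of three replicate experiments per compound (±15%), in μM.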

As for `N[C@@H]1C[C@H](N)[C@@]2(C[C@H](O)[C@H](O)CO2)[C@H](O)[C@H]1O`, the concentration for half-maximal inhibition (IC50) (commonly the concentration that inhibits the measured activity by half) was 11.3 µM at Bacterial 70S ribosome and greater than 1000 µM at Ribosome. Further, at Nucleic Acid, the EC50 – broadly, the concentration needed to bring the measured effect to its halfway point – came to 6.5 µM.

For the compound `N[C@@H]1C[C@H](N)[C@@]2(CC[C@@H](O)[C@@H](O)CO2)[C@H](O)[C@H]1O`, the values for the IC50 on Bacterial 70S ribosome and at Ribosome were 168 µM and 160 µM, respectively. In addition, at Nucleic Acid, the EC50 stood at 141 µM.

For the compound `N[C@@H]1C[C@H](N)[C@@]2(CC[C@H](O)[C@H](O)CO2)[C@H](O)[C@H]1O`, the IC50 was found to be 118 µM at Bacterial 70S ribosome and 130 µM at Ribosome. In addition, the EC50 at Nucleic Acid is 74 µM.

Turning to `N[C@@H]1C[C@H](N)[C@@]2(CCC=CCO2)[C@H](O)[C@H]1O`, the IC50 on Bacterial 70S ribosome and on Ribosome was greater than 1000 µM throughout. The same compound came in with an EC50 on Nucleic Acid of 8.4 µM.

For the compound `C=CCC(C)(C)CN[C@@H]1C[C@H](N)[C@@]2(CCC=CCO2)[C@H](O)[C@H]1O`, the IC50 was 429 µM on Bacterial 70S ribosome and greater than 1000 µM at Ribosome. In addition, the EC50 at Nucleic Acid amounted to 63 µM.

As to `NCC[C@H](O)C(=O)N[C@@H]1C[C@H](N)[C@@]2(CC[C@H](O)[C@H](O)CO2)[C@H](O)[C@H]1O`, the values for the IC50 at Bacterial 70S ribosome and at Ribosome were 186 µM and greater than 1000 µM, respectively. At Nucleic Acid, this compound yielded an EC50 of 6.9 µM.

With `NCCCC[C@H](N)C(=O)N[C@@H]1C[C@H](N)[C@@]2(CC[C@H](O)[C@H](O)CO2)[C@H](O)[C@H]1O`, the IC50 at Bacterial 70S ribosome is 98 µM; on Ribosome it was greater than 1000 µM. Moreover, the EC50 at Nucleic Acid came to 12 µM.

In the case of `NC[C@@H]1O[C@H](O[C@H]2[C@@H](O)[C@H](O[C@@H]3[C@@H](O)[C@H](N)C[C@H](N)[C@H]3O[C@H]3O[C@H](CN)[C@@H](O)[C@H](O)[C@H]3N)O[C@@H]2CO)[C@H](N)[C@@H](O)[C@@H]1O` [FRAMYCETIN], the IC50 turned out to be 0.032 µM on Bacterial 70S ribosome and 252 µM at Ribosome. The same compound gave an EC50 on Nucleic Acid of 0.007 µM.

For `NC[C@H]1O[C@H](O[C@H]2[C@H](O)[C@@H](O)[C@H](N)C[C@@H]2N)[C@H](N)[C@@H](O)[C@@H]1O` [NEAMINE], the IC50 at Bacterial 70S ribosome amounted to 5 µM; on Ribosome it was 120 µM. This compound came in with an EC50 on Nucleic Acid of 9.5 µM.
